In ChEMBL document CHEMBL1155362, “Synthesis, characterization and derivatization of some novel types of mono- and bis-imidazolidineiminothiones and imidazolidineiminodithiones with antitumor, antiviral, antibacterial and antifungal activities--part I” (Eur J Med Chem, 2009):
≈ marks a conversion by molar mass, not a printed value. Calls of active or inactive are those of the source. The rule behind the calls is not given here.

How the values were obtained:
Candida albicans [1] = assay: Antifungal activity against Candida albicans IMRU 3669 at 5 mg/ml by agar disk diffusion assay; type: functional; conditions: for zone of inhibition at 5000 µg/mL: Candida albicans, IMRU 3669, read-out: DIZ
How it was run: (§1)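 Fungi maintained on Czapek's Dox agar; agar well diffusion with 1 cm wells and […] of each concentration (1, 2.5, 5 mg/mL) in DMF; inhibition zone diameter measured.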

Aspergillus niger [2] = assay: Antifungal activity against Aspergillus niger IMI 31726 at 5 mg/ml by agar disk diffusion assay; type: functional; conditions: read-out: DIZ
Hepatovirus A [3] = assay: Antiviral activity against HAV infected african green monkey Vero cells at 10^-3 dilution of 5 mg/ml by plaque formation assay; type: functional
How it was run: (§2)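 Compound dilutions prepared from a 5 mg/mL DMSO stock, using the maximum non-toxic dilution for Vero cells over 3 days; 0.1 mL virus (10³) mixed with 0.1 mL compound for 1 h at room temperature; mixture inoculated onto washed Vero monolayers in 12-well plates and adsorbed at 37 °C; 2× MEM/agarose overlay applied; read-out % reduction in plaque count versus untreated virus control.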

Human alphaherpesvirus 1 [4] = assay: Antiviral activity against HSV1 infected african green monkey Vero cells at 10^-3 dilution of 5 mg/ml by plaque formation assay; type: functional; how it was run: as §2
Coxsackievirus B4 [5] = assay: Antiviral activity against Coxsackievirus B4 infected african green monkey Vero cells at 10^-3 dilution of 5 mg/ml by plaque formation assay; type: functional; how it was run: as §2
Escherichia coli = assay: Antibacterial activity against Escherichia coli NCTC 10416 at 5 mg/ml by agar disk diffusion assay; type: functional; conditions: read-out: DIZ
Salmonella typhi [6] = assay: Antibacterial activity against Salmonella typhi NCIMB 9331 at 5 mg/ml by agar disk diffusion assay; type: functional, Salmonella enterica subsp. enterica serovar Typhi; conditions: Salmonella enterica, read-out: DIZ
Bacillus subtilis [7] = assay: Antibacterial activity against Bacillus subtilis NCTC 1040 at 5 mg/ml by agar disk diffusion assay; type: functional; conditions: read-out: DIZ
Staphylococcus aureus [8] = assay: Antibacterial activity against Staphylococcus aureus NCTC 7447 at 5 mg/ml by agar disk diffusion assay; type: functional; conditions: read-out: DIZ
Bacillus subtilis [9] = assay: Antibacterial activity against Bacillus subtilis NCIB 3610 at 5 mg/ml by agar disk diffusion assay; type: functional; conditions: for zone of inhibition at 5000 µg/mL: Bacillus subtilis, NCIB 3610, read-out: DIZ
Candida albicans [10] = assay: Antifungal activity against Candida albicans IMRU 3669 at 2.5 mg/ml by agar disk diffusion assay; type: functional; conditions: read-out: DIZ; how it was run: as §1
Aspergillus niger [11] = assay: Antifungal activity against Aspergillus niger Ferm-BAM C-21 at 5 mg/ml by agar disk diffusion assay; type: functional; conditions: read-out: DIZ; how it was run: as §1
Aspergillus niger [12] = assay: Antifungal activity against Aspergillus niger Ferm-BAM C-21 at 2.5 mg/ml by agar disk diffusion assay; type: functional; conditions: read-out: DIZ; how it was run: as §1
Hepatovirus A [13] = assay: Antiviral activity against Hepatitis A virus infected african green monkey Vero cells at 10^-4 dilution of 5 mg/ml by plaque formation assay; type: functional; how it was run: as §2
Human alphaherpesvirus 1 [14] = assay: Antiviral activity against HSV1 infected african green monkey Vero cells at 10^-4 dilution of 5 mg/ml by plaque formation assay; type: functional; how it was run: as §2
Coxsackievirus B4 [15] = assay: Antiviral activity against Coxsackievirus B4 infected african green monkey Vero cells at 10^-4 dilution of 5 mg/ml by plaque formation assay; type: functional, organism-based; how it was run: as §2
Pseudomonas aeruginosa [16] = assay: Antibacterial activity against Pseudomonas aeruginosa NCIB 9016 at 1 mg/ml by agar disk diffusion assay; type: functional; conditions: for zone of inhibition at 1000 µg/mL: Pseudomonas aeruginosa, NCIB 9016, read-out: DIZ
Pseudomonas aeruginosa [17] = assay: Antibacterial activity against Pseudomonas aeruginosa NCIB 9016 at 2.5 mg/ml by agar disk diffusion assay; type: functional; conditions: for zone of inhibition at 2500 µg/mL: Pseudomonas aeruginosa, NCIB 9016, read-out: DIZ
Pseudomonas aeruginosa [18] = assay: Antibacterial activity against Pseudomonas aeruginosa NCIB 9016 at 5 mg/ml by agar disk diffusion assay; type: functional; conditions: for zone of inhibition at 5000 µg/mL: Pseudomonas aeruginosa, NCIB 9016, read-out: DIZ
Bacillus subtilis [19] = assay: Antibacterial activity against Bacillus subtilis NCIB 3610 at 1 mg/ml by agar disk diffusion assay; type: functional; conditions: for zone of inhibition at 1000 µg/mL: Bacillus subtilis, NCIB 3610, read-out: DIZ
Bacillus subtilis [20] = assay: Antibacterial activity against Bacillus subtilis NCIB 3610 at 2.5 mg/ml by agar disk diffusion assay; type: functional; conditions: for zone of inhibition at 2500 µg/mL: Bacillus subtilis, NCIB 3610, read-out: DIZ
Candida albicans [21] = assay: Antifungal activity against Candida albicans IMRU 3669 at 1 mg/ml by agar disk diffusion assay; type: functional; conditions: read-out: DIZ; how it was run: as §1
Aspergillus niger [22] = assay: Antifungal activity against Aspergillus niger Ferm-BAM C-21 at 1 mg/ml by agar disk diffusion assay; type: functional; conditions: read-out: DIZ; how it was run: as §1
Bacillus subtilis [23] = assay: Antimicrobial activity against Bacillus subtilis NCTC 1040 by macrotube dilution assay; type: functional
Staphylococcus aureus [24] = assay: Antimicrobial activity against Staphylococcus aureus NCTC 7447 by macrotube dilution assay; type: functional
Klebsiella pneumoniae = assay: Antimicrobial activity against Klebsiella pneumoniae NCIMB 9111 by macrotube dilution assay; type: functional
Salmonella typhi [25] = assay: Antimicrobial activity against Salmonella typhi NCIMB 9331 by macrotube dilution assay; type: functional, Salmonella enterica subsp. enterica serovar Typhi; conditions: Salmonella enterica
Candida albicans [26] = assay: Antifungal activity against Candida albicans IMRU 3669 by macrotube dilution assay; type: functional
How it was run: (§3)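 Macrotube twofold dilution per NCCLS/CLSI guidelines for fungi; 2 mg compound in 2.0 mL DMF, serially diluted across 14 tubes of Czapek's Dox medium, with a control tube; inoculum added to halve the concentration; 30 °C for 72 h; MIC is the lowest concentration without visible growth.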

Aspergillus niger [27] = assay: Antifungal activity against Aspergillus niger Ferm-BAM C-21 by macrotube dilution assay; type: functional; how it was run: as §3
Hepatovirus A [28] = assay: Antiviral activity against HAV infected african green monkey Vero cells at 10^-2 dilution of 5 mg/ml by plaque formation assay; type: functional; how it was run: as §2
Human alphaherpesvirus 1 [29] = assay: Antiviral activity against HSV1 infected african green monkey Vero cells at 10^-2 dilution of 5 mg/ml by plaque formation assay; type: functional; how it was run: as §2
Coxsackievirus B4 [30] = assay: Antiviral activity against Coxsackievirus B4 infected african green monkey Vero cells at 10^-2 dilution of 5 mg/ml by plaque formation assay; type: functional; how it was run: as §2

Row | Compound | zone of inhibition at 5000 µg/mL (Candida albicans [1]) | zone of inhibition at 5000 µg/mL (Aspergillus niger [2]) | Activity (Hepatovirus A [3]) | Activity (Human alphaherpesvirus 1 [4]) | Activity (Coxsackievirus B4 [5]) | zone of inhibition at 5000 µg/mL (Escherichia coli) | zone of inhibition at 5000 µg/mL (Salmonella typhi [6]) | zone of inhibition at 5000 µg/mL (Bacillus subtilis [7]) | zone of inhibition at 5000 µg/mL (Staphylococcus aureus [8]) | zone of inhibition at 5000 µg/mL (Bacillus subtilis [9]) | zone of inhibition at 2500 µg/mL (Candida albicans [10]) | zone of inhibition at 5000 µg/mL (Aspergillus niger [11]) | zone of inhibition at 2500 µg/mL (Aspergillus niger [12]) | zone of inhibition at 1000 µg/mL (Pseudomonas aeruginosa [16]) | zone of inhibition at 2500 µg/mL (Pseudomonas aeruginosa [17]) | zone of inhibition at 5000 µg/mL (Pseudomonas aeruginosa [18]) | zone of inhibition at 1000 µg/mL (Bacillus subtilis [19]) | zone of inhibition at 2500 µg/mL (Bacillus subtilis [20]) | zone of inhibition at 1000 µg/mL (Candida albicans [21]) | zone of inhibition at 1000 µg/mL (Aspergillus niger [22]) | also measured
1 | CCOc1ccc(N2C(=O)N(c3ccc4c(c3)Cc3ccccc3-4)C(=N)C2=S)cc1 | 15 mm | 20 mm | inactive | 50% | inactive | 17 mm | 18 mm | 17 mm | 19 mm |  |  |  |  |  |  |  |  |  |  |  | 
2 | N=C1C(=S)N(c2ccc(I)cc2)C(=O)N1c1ccc2c(c1)Cc1ccccc1-2 | 13 mm |  | 50% | 70% | 50% | 15 mm | 17 mm | 13.5 mm | 13.5 mm |  |  |  |  |  |  |  |  |  |  |  | 
3 | N=C1C(=S)N(c2ccc(Cl)c(Cl)c2)C(=O)N1c1ccc(Cl)cc1 | 17 mm | 21 mm |  |  |  | 19 mm | 17 mm | 16 mm | 16 mm | 14 mm | 13 mm | 17 mm | 15 mm | 15 mm | 16 mm | 18 mm | 13 mm | 13 mm |  |  | diameter of the inhibition zone (DIZ) (Candida albicans [1]): 14 mm; Activity (Hepatovirus A [13]): inactive; Activity (Human alphaherpesvirus 1 [14]): inactive; Activity (Coxsackievirus B4 [15]): inactive
4 | N=C1C(=S)N(c2ccc(I)cc2)C(=S)N1c1ccc(I)cc1 | 21 mm |  |  |  |  |  |  |  |  | 24 mm | 20 mm | 17 mm | 15 mm | 15 mm | 17 mm | 20 mm | 19 mm | 21 mm | 19 mm | 12 mm | MIC (Bacillus subtilis [23]): 3.9 µg/mL (≈ 7.1 µM); MIC (Staphylococcus aureus [24]): 15.6 µg/mL (≈ 28.4 µM); MIC (Klebsiella pneumoniae): 7.8 µg/mL (≈ 14.2 µM); MIC (Salmonella typhi [25]): 1.95 µg/mL (≈ 3.55 µM); MIC (Candida albicans [26]): 1.95 µg/mL (≈ 3.55 µM); MIC (Aspergillus niger [27]): 0.49 µg/mL (≈ 0.892 µM)
5 | N#CC(=S)Nc1ccc(Cl)c(Cl)c1 | 44 mm |  |  |  |  |  |  |  |  |  | 40 mm | 56 mm | 45 mm |  |  |  |  |  | 37 mm | 29 mm | diameter of the inhibition zone (DIZ) (Bacillus subtilis [9]): 43 mm; MIC (Bacillus subtilis [23]): 0.97 µg/mL (≈ 4.2 µM); MIC (Staphylococcus aureus [24]): 3.9 µg/mL (≈ 16.9 µM); MIC (Klebsiella pneumoniae): 1.95 µg/mL (≈ 8.44 µM); MIC (Salmonella typhi [25]): 0.24 µg/mL (≈ 1.04 µM); MIC (Candida albicans [26]): 0.97 µg/mL (≈ 4.2 µM); MIC (Aspergillus niger [27]): 15.6 µg/mL (≈ 67.5 µM); diameter of the inhibition zone (DIZ) (Pseudomonas aeruginosa [16]): 35 mm; diameter of the inhibition zone (DIZ) (Pseudomonas aeruginosa [17]): 37 mm; diameter of the inhibition zone (DIZ) (Pseudomonas aeruginosa [18]): 38 mm; diameter of the inhibition zone (DIZ) (Bacillus subtilis [19]): 40 mm; diameter of the inhibition zone (DIZ) (Bacillus subtilis [20]): 41 mm
6 | CCOc1ccc(N2C(=O)N(c3ccc4c(c3)Cc3ccccc3-4)C(=O)C2=S)cc1 | 14.5 mm |  |  |  |  | 19 mm | 17.5 mm | 17 mm | 15.5 mm |  |  |  |  |  |  |  |  |  |  |  | Activity (Hepatovirus A [28]): 50%; Activity (Human alphaherpesvirus 1 [29]): 50%; Activity (Coxsackievirus B4 [30]): 60%
